Reference: ChEMBL document CHEMBL4665666, “Discovery and characterization of trypanocidal cysteine protease inhibitors from the 'malaria box'” (Eur J Med Chem, 2019)
The source made the active and inactive calls. No cut-off for these calls is given here.

Experiments:
[1] = target: Cruzipain (Trypanosoma cruzi) (UniProt P25779); assay: Inhibition of recombinant Trypanosoma cruzi cruzain at 5 uM using Z-FR-AMC as substrate and measured at 12 sec interval for 5 mins without preincubation by fluorimetric analysis relative to control
How it was run: (§1)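 Recombinant rhodesain or cruzain (1 nM) in 0.1 M sodium acetate pH 5.5, 0.01% Triton X-100, 1 mM β-mercaptoethanol. Compound at a single concentration, either without or after 10 min enzyme pre-incubation. Inhibition is relative to DMSO, with E-64 as positive control. Done in duplicate (primary screen) or triplicate.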

[2] = target: Cruzipain (Trypanosoma cruzi) (UniProt P25779); assay: Inhibition of recombinant Trypanosoma cruzi cruzain at 5 uM using Z-FR-AMC as substrate preincubated for 10 mins followed by substrate addition and measured at 12 sec interval for 5 mins by fluorimetric analysis relative to control; conditions: time 15.0 min; how it was run: as §1
[3] = target: Rhodesain (Trypanosoma brucei rhodesiense) (UniProt Q95PM0); assay: Inhibition of recombinant Trypanosoma brucei rhodesain expressed in Pichia pastoris at 5 uM using Z-FR-AMC as substrate and measured at 12 sec interval for 5 mins without preincubation by fluorimetric analysis relative to control; how it was run: as §1
[4] = target: Rhodesain (Trypanosoma brucei rhodesiense) (UniProt Q95PM0); assay: Inhibition of recombinant Trypanosoma brucei rhodesain expressed in Pichia pastoris at 5 uM using Z-FR-AMC as substrate preincubated for 10 mins followed by substrate addition and measured at 12 sec interval for 5 mins by fluorimetric analysis relative to control; conditions: time 15.0 min; how it was run: as §1
[5] = target: Cruzipain (Trypanosoma cruzi) (UniProt P25779); assay: Inhibition of recombinant Trypanosoma cruzi cruzain at 10 uM using Z-FR-AMC as substrate and measured at 12 sec interval for 5 mins without preincubation by fluorimetric analysis relative to control
How it was run: as §1, with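 “pre-incubation. Z-FR-AMC 2.5 µM, read at 340/440 nm every 12 s for 5 min.” for “pre-incubation.”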

[6] = target: Cruzipain (Trypanosoma cruzi) (UniProt P25779); assay: Inhibition of recombinant Trypanosoma cruzi cruzain at 10 uM using Z-FR-AMC as substrate preincubated for 10 mins followed by substrate addition and measured at 12 sec interval for 5 mins by fluorimetric analysis relative to control; conditions: time 15.0 min
How it was run: as §1, with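 “pre-incubation. Z-FR-AMC 2.5 µM, read at 340/440 nm every 12 s for 5 min.” for “pre-incubation.”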

[7] = target: Rhodesain (Trypanosoma brucei rhodesiense) (UniProt Q95PM0); assay: Inhibition of recombinant Trypanosoma brucei rhodesain expressed in Pichia pastoris at 10 uM using Z-FR-AMC as substrate and measured at 12 sec interval for 5 mins without preincubation by fluorimetric analysis relative to control
How it was run: as §1, with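 “pre-incubation. Z-FR-AMC 2.5 µM, read at 340/440 nm every 12 s for 5 min.” for “pre-incubation.”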

[8] = target: Rhodesain (Trypanosoma brucei rhodesiense) (UniProt Q95PM0); assay: Inhibition of recombinant Trypanosoma brucei rhodesain expressed in Pichia pastoris at 10 uM using Z-FR-AMC as substrate preincubated for 10 mins followed by substrate addition and measured at 12 sec interval for 5 mins by fluorimetric analysis relative to control; conditions: time 15.0 min
How it was run: as §1, with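 “pre-incubation. Z-FR-AMC 2.5 µM, read at 340/440 nm every 12 s for 5 min.” for “pre-incubation.”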

[9] = target: Cruzipain (Trypanosoma cruzi) (UniProt P25779); assay: Inhibition of recombinant Trypanosoma cruzi cruzain at 100 uM using Z-FR-AMC as substrate and measured at 12 sec interval for 5 mins without preincubation by fluorimetric analysis relative to control
How it was run: as §1, with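 “pre-incubation. Z-FR-AMC 2.5 µM, read at 340/440 nm every 12 s for 5 min.” for “pre-incubation.”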

[10] = target: Cruzipain (Trypanosoma cruzi) (UniProt P25779); assay: Inhibition of recombinant Trypanosoma cruzi cruzain at 100 uM using Z-FR-AMC as substrate preincubated for 10 mins followed by substrate addition and measured at 12 sec interval for 5 mins by fluorimetric analysis relative to control; conditions: time 15.0 min
How it was run: as §1, with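 “pre-incubation. Z-FR-AMC 2.5 µM, read at 340/440 nm every 12 s for 5 min.” for “pre-incubation.”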

[11] = target: Rhodesain (Trypanosoma brucei rhodesiense) (UniProt Q95PM0); assay: Inhibition of recombinant Trypanosoma brucei rhodesain expressed in Pichia pastoris at 100 uM using Z-FR-AMC as substrate and measured at 12 sec interval for 5 mins without preincubation by fluorimetric analysis relative to control
How it was run: (§2)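 Run with no pre-incubation or with 10 min enzyme-compound pre-incubation. Fluorescence read at 340/440 nm. Concentration was set by solubility under assay conditions. Inhibition is against DMSO, with E-64 as positive control; triplicate.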

[12] = target: Rhodesain (Trypanosoma brucei rhodesiense) (UniProt Q95PM0); assay: Inhibition of recombinant Trypanosoma brucei rhodesain expressed in Pichia pastoris at 100 uM using Z-FR-AMC as substrate preincubated for 10 mins followed by substrate addition and measured at 12 sec interval for 5 mins by fluorimetric analysis relative to control; conditions: time 15.0 min; how it was run: as §2
[13] = target: T1, Cruzipain (Trypanosoma cruzi, UniProt P25779); assay: Inhibition of recombinant Trypanosoma cruzi cruzain using Z-FR-AMC as substrate and measured at 12 sec interval for 5 mins without preincubation by fluorimetric analysis
How it was run: (§3)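 Cruzain (recombinant, 1 nM) in 0.1 M sodium acetate pH 5.5 with 0.01% Triton X-100 and 1 mM β-mercaptoethanol; Z-FR-AMC 2.5 µM, read at 340/440 nm every 12 s for 5 min, with or without 10 min enzyme–compound pre-incubation. […] For mechanism and Ki, 0.3–20.0 µM substrate and five inhibitor levels were used, with Lineweaver-Burk plots.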

[14] = target: T2, Rhodesain (Trypanosoma brucei rhodesiense, UniProt Q95PM0); assay: Inhibition of recombinant Trypanosoma brucei rhodesain expressed in Pichia pastoris using Z-FR-AMC as substrate and measured at 12 sec interval for 5 mins without preincubation by fluorimetric analysis
How it was run: (§4)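 Rhodesain (1 nM) with Z-FR-AMC (2.5 µM) in 0.1 M sodium acetate pH 5.5, 0.01% Triton X-100, 1 mM β-mercaptoethanol, with or without 10 min enzyme-compound pre-incubation. Fluorescence read at 340/440 nm. IC50 by four-parameter nonlinear regression from at least six concentrations in triplicate, with at least two independent runs. Mean ± SEM reported.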

[15] = target: Cruzipain (Trypanosoma cruzi) (UniProt P25779); assay: Inhibition of recombinant Trypanosoma cruzi cruzain at 50 uM preincubated for 10 mins in presence of 0.1% Triton X-100 relative to control
How it was run: (§5)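 To test detergent sensitivity, cruzain was pre-incubated 10 min at room temperature with compound with no Triton X-100, 0.01% or 0.1% Triton X-100. Cleavage of Z-FR-AMC was then followed at pH 5.5 in acetate buffer. Percent inhibition was compared across detergent levels.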

[16] = target: Cruzipain (Trypanosoma cruzi) (UniProt P25779); assay: Inhibition of recombinant Trypanosoma cruzi cruzain at 50 uM preincubated for 10 mins in presence of 0.01% Triton X-100 relative to control; how it was run: as §5
[17] = target: Cruzipain (Trypanosoma cruzi) (UniProt P25779); assay: Inhibition of recombinant Trypanosoma cruzi cruzain at 50 uM preincubated for 10 mins in absence of Triton X-100 relative to control; how it was run: as §5
[18] = target: Cruzipain (Trypanosoma cruzi) (UniProt P25779); assay: Inhibition of recombinant Trypanosoma cruzi cruzain at 50 uM preincubated with BSA for 5 mins followed by incubation with enzyme for 5 mins followed by substrate addition relative to control; conditions: time 10.0 min
How it was run: (§6)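 For BSA sensitivity, compound was held 5 min with BSA (2 mg/mL in 0.001% Triton X-100), then 5 min with 1 nM cruzain, before substrate was added and activity monitored. Parallel runs omitted BSA under otherwise identical conditions.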

[19] = target: Cruzipain (Trypanosoma cruzi) (UniProt P25779); assay: Inhibition of recombinant Trypanosoma cruzi cruzain at 50 uM preincubated with enzyme for 5 mins followed by substrate addition in absence of BSA relative to control; how it was run: as §6
[20] = target: T1, Cruzipain; assay: Competitive inhibition of recombinant Trypanosoma cruzi cruzain by Lineweaver-Burk plot analysis; how it was run: as §3
[21] = target: T3, cathepsin S (Homo sapiens, UniProt P25774); assay: Inhibition of recombinant human cathepsin S expressed in Escherichia coli at 50 uM using Z-VVR-AMC as substrate and measured after 15 mins without preincubation by microplate reader based assay relative to control; conditions: probe Z-VVR-AMC
How it was run: (§7)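 Run with or without 5 min compound–enzyme pre-incubation. AMC fluorescence at 380/460 nm over 15 min. Inhibition relative to DMSO (2% final); E64 1 µM as positive control. Two independent experiments, each in triplicate.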

[22] = target: T3, cathepsin S; assay: Inhibition of recombinant human cathepsin S expressed in Escherichia coli at 50 uM using Z-VVR-AMC as substrate preincubated for 10 mins followed by substrate addition and measured after 15 mins by microplate reader based assay relative to control; conditions: probe Z-VVR-AMC, in the assay text read “preincubated for 5 mins” for “preincubated for 10 mins”, time 20 min; how it was run: as §7
[23] = target: T4, cathepsin B (Rattus norvegicus, UniProt P00787); assay: Inhibition of rat cathepsin B at 50 uM using Z-FR-AMC as substrate measured after 15 mins without preincubation by microplate reader based assay relative to control; conditions: probe Z-FR-AMC
How it was run: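 Rat cathepsin B (20 nM) at 25°C in 100 mM sodium phosphate, 100 mM NaCl, 1 mM EDTA, 1 mM DTT, 0.01% CHAPS. Compound pre-incubated 0 or 5 min with enzyme; Z-FR-AMC 50 µM, ex 380/em 440 nm, monitored 15 min. Inhibition is versus 2% DMSO, with 1 µM E64 control. Two independent experiments in triplicate.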

[24] = test system: Trypanosoma cruzi; assay: Trypanocidal activity against Trypanosoma cruzi Y strain trypomastigotes infected in C57BL/6 mouse peritoneal macrophage assessed as reduction in number of trypomastigotes release at 50 uM and measured after day 3 to day 11 post-infection by Neubauer chamber method; format: functional, organism-based; conditions: time 11.0 day
How it was run: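 Thioglycolate-elicited peritoneal macrophages from female C57BL/6 mice, 2 × 10^5/well, infected 2 h at 37°C with Y strain trypomastigotes at 5:1 (parasite:cell) and washed. They were then held with compound (3.125–50 µM) or IFN-γ 100 ng/mL. Trypomastigotes released into the supernatant were counted in a Neubauer chamber at several days after infection. Three independent experiments, each in triplicate.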

[25] = target: T4, cathepsin B; assay: Inhibition of rat cathepsin B at 50 uM using Z-FR-AMC as substrate preincubated for 5 mins followed by substrate addition and measured after 15 mins by microplate reader based assay relative to control; conditions: probe Z-FR-AMC
[26] = target: T1, Cruzipain; assay: Inhibition of recombinant Trypanosoma cruzi cruzain using Z-FR-AMC as substrate preincubated for 10 mins followed by substrate addition and measured at 12 sec interval for 5 mins by fluorimetric analysis; how it was run: as §3
[27] = target: T2, Rhodesain; assay: Inhibition of recombinant Trypanosoma brucei rhodesain expressed in Pichia pastoris using Z-FR-AMC as substrate preincubated for 10 mins followed by substrate addition and measured at 12 sec interval for 5 mins by fluorimetric analysis; how it was run: as §4
[28] = target: Cruzipain (Trypanosoma cruzi) (UniProt P25779); assay: Inhibition of recombinant Trypanosoma cruzi cruzain at 100 uM preincubated for 10 mins in presence of 0.1% Triton X-100 relative to control; how it was run: as §5
[29] = target: Cruzipain (Trypanosoma cruzi) (UniProt P25779); assay: Inhibition of recombinant Trypanosoma cruzi cruzain at 100 uM preincubated for 10 mins in presence of 0.01% Triton X-100 relative to control; how it was run: as §5
[30] = target: Cruzipain (Trypanosoma cruzi) (UniProt P25779); assay: Inhibition of recombinant Trypanosoma cruzi cruzain at 100 uM preincubated for 10 mins in absence of Triton X-100 relative to control; how it was run: as §5
[31] = target: Cruzipain (Trypanosoma cruzi) (UniProt P25779); assay: Inhibition of recombinant Trypanosoma cruzi cruzain at 100 uM preincubated with BSA for 5 mins followed by incubation with enzyme for 5 mins followed by substrate addition relative to control; conditions: time 10.0 min; how it was run: as §6
[32] = target: Cruzipain (Trypanosoma cruzi) (UniProt P25779); assay: Inhibition of recombinant Trypanosoma cruzi cruzain at 100 uM preincubated with enzyme for 5 mins followed by substrate addition in absence of BSA relative to control; how it was run: as §6
[33] = test system: Trypanosoma cruzi; assay: Trypanocidal activity against Trypanosoma cruzi Tulahuen C4 assessed as reduction in parasite viability; format: functional, organism-based
[34] = test system: Trypanosoma brucei brucei; assay: Trypanocidal activity against Trypanosoma brucei brucei Squib 427 assessed as reduction in parasite viability; format: functional, organism-based

Chain of Rhodesain (Trypanosoma brucei rhodesiense) (Q95PM0 1-450): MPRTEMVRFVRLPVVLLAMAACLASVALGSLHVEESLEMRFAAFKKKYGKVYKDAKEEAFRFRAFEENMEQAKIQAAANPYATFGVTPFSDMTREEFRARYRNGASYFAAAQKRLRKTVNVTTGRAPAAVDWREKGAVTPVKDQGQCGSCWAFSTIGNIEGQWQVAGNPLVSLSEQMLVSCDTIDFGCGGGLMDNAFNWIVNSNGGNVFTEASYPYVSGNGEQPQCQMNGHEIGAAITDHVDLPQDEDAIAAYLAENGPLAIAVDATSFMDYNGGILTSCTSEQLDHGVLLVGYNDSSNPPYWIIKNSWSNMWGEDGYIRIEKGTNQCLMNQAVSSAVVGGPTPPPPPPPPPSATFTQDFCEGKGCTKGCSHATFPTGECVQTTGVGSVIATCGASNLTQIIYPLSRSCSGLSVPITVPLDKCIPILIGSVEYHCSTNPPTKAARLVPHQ
T1 sequence (P25779 whole entry): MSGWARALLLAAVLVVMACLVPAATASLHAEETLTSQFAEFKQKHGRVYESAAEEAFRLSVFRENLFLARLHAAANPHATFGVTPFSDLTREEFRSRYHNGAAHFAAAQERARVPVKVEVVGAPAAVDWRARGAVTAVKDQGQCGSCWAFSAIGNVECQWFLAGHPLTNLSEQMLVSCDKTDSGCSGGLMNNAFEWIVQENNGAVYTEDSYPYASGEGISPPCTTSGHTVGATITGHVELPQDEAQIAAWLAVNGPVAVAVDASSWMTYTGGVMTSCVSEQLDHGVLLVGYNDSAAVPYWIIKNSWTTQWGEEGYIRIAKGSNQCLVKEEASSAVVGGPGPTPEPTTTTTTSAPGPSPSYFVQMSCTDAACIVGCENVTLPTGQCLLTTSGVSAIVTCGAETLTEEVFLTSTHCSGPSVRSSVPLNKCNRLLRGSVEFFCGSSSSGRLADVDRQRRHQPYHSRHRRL
Chain of Cruzipain (Trypanosoma cruzi) (P25779 123-467 limits assumed): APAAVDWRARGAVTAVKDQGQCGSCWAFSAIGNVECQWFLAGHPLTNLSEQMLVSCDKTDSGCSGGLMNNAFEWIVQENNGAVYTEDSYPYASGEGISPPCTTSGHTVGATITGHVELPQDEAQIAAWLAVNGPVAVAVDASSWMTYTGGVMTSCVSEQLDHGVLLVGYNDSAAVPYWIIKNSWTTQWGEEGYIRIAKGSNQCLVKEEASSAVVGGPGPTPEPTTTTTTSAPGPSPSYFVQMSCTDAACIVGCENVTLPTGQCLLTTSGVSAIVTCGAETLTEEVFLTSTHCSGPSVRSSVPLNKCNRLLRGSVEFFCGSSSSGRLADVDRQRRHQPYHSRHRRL
T2 sequence (Q95PM0 whole entry): as the sequence (Q95PM0 1-450) above
T3 sequence (P25774 whole entry): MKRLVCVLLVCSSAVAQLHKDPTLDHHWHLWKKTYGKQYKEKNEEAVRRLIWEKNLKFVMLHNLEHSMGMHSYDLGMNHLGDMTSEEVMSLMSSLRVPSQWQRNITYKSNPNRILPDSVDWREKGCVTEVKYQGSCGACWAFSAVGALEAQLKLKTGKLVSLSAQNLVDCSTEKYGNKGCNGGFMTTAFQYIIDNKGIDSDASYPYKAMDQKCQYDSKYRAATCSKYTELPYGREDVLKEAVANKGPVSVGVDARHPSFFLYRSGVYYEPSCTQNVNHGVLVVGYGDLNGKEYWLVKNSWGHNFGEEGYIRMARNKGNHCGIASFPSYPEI
T4 sequence (P00787 whole entry): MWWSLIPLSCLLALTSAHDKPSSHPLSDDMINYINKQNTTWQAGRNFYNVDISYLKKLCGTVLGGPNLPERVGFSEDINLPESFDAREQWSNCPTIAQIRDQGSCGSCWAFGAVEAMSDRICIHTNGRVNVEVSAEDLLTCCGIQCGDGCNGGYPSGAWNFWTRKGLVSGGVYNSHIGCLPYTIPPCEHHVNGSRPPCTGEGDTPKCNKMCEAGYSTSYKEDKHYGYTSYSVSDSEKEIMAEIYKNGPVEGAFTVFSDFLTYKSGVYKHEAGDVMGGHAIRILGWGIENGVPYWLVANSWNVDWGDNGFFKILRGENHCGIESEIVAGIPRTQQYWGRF

c1ccc(CNc2nc(Nc3ccccc3)nc3ccccc23)cc1
inhibition [1]: 70.8% | inhibition [2]: 82.3% | inhibition [3]: 67.1% | inhibition [4]: 82.8% | inhibition [5]: 62% | inhibition [6]: 57% | inhibition [7]: 14% | inhibition [8]: 9% | inhibition [9]: 91% | inhibition [10]: 90% | inhibition [11]: 85% | inhibition [12]: 94% | IC50 [13]: 9 µM | IC50 [14]: 30 µM | inhibition [15]: 28.1% | inhibition [16]: 89.8% | inhibition [17]: 82.4% | inhibition [18]: 64.4% | inhibition [19]: 70.2% | Ki [20]: 1.4 µM | inhibition at 0.25 h, 50 µM [21]: 14.8% | inhibition at 0.25 h, 50 µM [22]: 4.5% | inhibition at 0.25 h, 50 µM [23]: 28.6% | Activity [24]: Active | inhibition at 0.25 h, 50 µM [25]: 27.5%

COCCNC(=O)c1ccc(OC2CCN(Cc3ccc(F)c(F)c3)CC2)c(Cl)c1
inhibition [1]: 42% | inhibition [2]: 74.5% | inhibition [3]: 42.1% | inhibition [4]: 83.8% | inhibition [5]: 18% | inhibition [6]: 66% | inhibition [7]: 14% | inhibition [8]: 81% | inhibition [9]: 29% | inhibition [10]: 78% | inhibition [11]: 63% | inhibition [12]: 75% | IC50 [26]: 5 µM | IC50 [27]: 9 µM | inhibition [28]: 78.6% | inhibition [29]: 68.2% | inhibition [30]: 98.3% | inhibition [31]: 64.7% | inhibition [32]: 79.9% | IC50 [33]: 32 µM | IC50 [34]: 32 µM | Activity [24]: Active
